Assay results: ChEMBL document CHEMBL3120154, “2-[N-Alkyl(R-phenyl)-aminomethyl]-3-phenyl-7-trifluoromethylquinoxalines as anticancer agents inhibitors of folate enzymes” (Eur J Med Chem, 2014)

Columns and labels:
Assay type in all cases: functional
SR [1] = experiment: Cytotoxicity against human SR cells at 10^-7 M after 48 hrs by SRB assay; settings: read-out: GI
RXF 393 = experiment: Cytotoxicity against human RXF393 cells after 48 hrs by SRB assay; settings: RXF 393, 48 h
[2] = Cytotoxicity against human UACC257 cells after 48 hrs by SRB assay; settings: UACC-257, 48 h
BT-549 = experiment: Cytotoxicity against human BT549 cells at 10^-8 M after 48 hrs by SRB assay; settings: BT-549, 48 h, read-out: GI
MCF7 [3] = experiment: Cytotoxicity against human MCF7 cells at 10^-8 M after 48 hrs by SRB assay; settings: MCF7, 48 h, read-out: GI
PC-3 [4] = experiment: Cytotoxicity against human PC3 cells at 10^-8 M after 48 hrs by SRB assay; settings: PC-3, 48 h, read-out: GI
786-0 = experiment: Cytotoxicity against human 786-0 cells at 10^-8 M after 48 hrs by SRB assay; settings: 786-0, 48 h, read-out: GI
OVCAR-8 [5] = experiment: Cytotoxicity against human OVCAR8 cells at 10^-8 M after 48 hrs by SRB assay; settings: OVCAR-8, 48 h, read-out: GI
[6] = Cytotoxicity against human OVCAR4 cells at 10^-8 M after 48 hrs by SRB assay; settings: OVCAR-4, 48 h, read-out: GI
SNB-19 = experiment: Cytotoxicity against human SNB19 cells at 10^-8 M after 48 hrs by SRB assay; settings: SNB-19, 48 h, read-out: GI
SF-295 = experiment: Cytotoxicity against human SF295 cells at 10^-8 M after 48 hrs by SRB assay; settings: SF-295, 48 h, read-out: GI
KM12 = experiment: Cytotoxicity against human KM12 cells at 10^-8 M after 48 hrs by SRB assay; settings: KM12, 48 h, read-out: GI
HCC 2998 [7] = experiment: Cytotoxicity against human HCC2998 cells at 10^-8 M after 48 hrs by SRB assay; settings: HCC 2998, 48 h, read-out: GI
NCI-H460 [8] = experiment: Cytotoxicity against human NCI-H460 cells at 10^-8 M after 48 hrs by SRB assay; settings: NCI-H460, 48 h, read-out: GI
NCI-H23 [9] = experiment: Cytotoxicity against human NCI-H23 cells at 10^-8 M after 48 hrs by SRB assay; settings: NCI-H23, 48 h, read-out: GI
HOP-62 = experiment: Cytotoxicity against human HOP62 cells at 10^-8 M after 48 hrs by SRB assay; settings: HOP-62, 48 h, read-out: GI
RPMI-8226 [10] = experiment: Cytotoxicity against human RPMI8226 cells at 10^-8 M after 48 hrs by SRB assay; settings: RPMI-8226, 48 h, read-out: GI
CCRF-CEM = experiment: Cytotoxicity against human CCRF-CEM cells at 10^-8 M after 48 hrs by SRB assay; settings: read-out: GI
MDA-MB-435 = experiment: Cytotoxicity against human MDA-MB-435 cells at 10^-7 M after 48 hrs by SRB assay; settings: MDA-MB-435, 48 h, read-out: GI
[11] = Cytotoxicity against human Hs578T cells at 10^-7 M after 48 hrs by SRB assay; settings: Hs-578T, read-out: GI
NCI/ADR-RES = experiment: Cytotoxicity against human NCI/ADR-RES cells at 10^-7 M after 48 hrs by SRB assay; settings: read-out: GI
MCF7 [12] = experiment: Cytotoxicity against human MCF7 cells at 10^-7 M after 48 hrs by SRB assay; settings: MCF7, 48 h, read-out: GI
[13] = Cytotoxicity against human UO31 cells at 10^-7 M after 48 hrs by SRB assay; settings: UO-31, 48 h, read-out: GI
PC-3 [14] = experiment: Cytotoxicity against human PC3 cells at 10^-7 M after 48 hrs by SRB assay; settings: PC-3, 48 h, read-out: GI
TK-10 = experiment: Cytotoxicity against human TK10 cells at 10^-7 M after 48 hrs by SRB assay; settings: TK-10, 48 h, read-out: GI
SN12C = experiment: Cytotoxicity against human SN12C cells at 10^-7 M after 48 hrs by SRB assay; settings: read-out: GI
A498 = experiment: Cytotoxicity against human A498 cells at 10^-7 M after 48 hrs by SRB assay; settings: A498, 48 h, read-out: GI
SK-OV-3 = experiment: Cytotoxicity against human SKOV3 cells at 10^-7 M after 48 hrs by SRB assay; settings: SK-OV-3, 48 h, read-out: GI
OVCAR-8 [15] = experiment: Cytotoxicity against human OVCAR8 cells at 10^-7 M after 48 hrs by SRB assay; settings: OVCAR-8, 48 h, read-out: GI
[16] = Cytotoxicity against human OVCAR4 cells at 10^-7 M after 48 hrs by SRB assay; settings: OVCAR-4, 48 h, read-out: GI
[17] = Cytotoxicity against human OVCAR5 cells at 10^-7 M after 48 hrs by SRB assay; settings: OVCAR-5, 48 h, read-out: GI
M14 = experiment: Cytotoxicity against human M14 cells at 10^-7 M after 48 hrs by SRB assay; settings: M14, 48 h, read-out: GI
SR [18] = experiment: Cytotoxicity against human SR cells at 10^-4 M after 48 hrs by SRB assay; settings: read-out: GI
U-251 = experiment: Cytotoxicity against human U251 cells at 10^-7 M after 48 hrs by SRB assay; settings: U-251, 48 h, read-out: GI
NCI-H522 = experiment: Cytotoxicity against human NCI-H522 cells at 10^-7 M after 48 hrs by SRB assay; settings: NCI-H522, 48 h, read-out: GI
NCI-H460 [19] = experiment: Cytotoxicity against human NCI-H460 cells at 10^-7 M after 48 hrs by SRB assay; settings: NCI-H460, 48 h, read-out: GI
NCI-H23 [20] = experiment: Cytotoxicity against human NCI-H23 cells at 10^-7 M after 48 hrs by SRB assay; settings: NCI-H23, 48 h, read-out: GI
[21] = Cytotoxicity against human EKVX cells at 10^-7 M after 48 hrs by SRB assay; settings: read-out: GI
RPMI-8226 [22] = experiment: Cytotoxicity against human RPMI8226 cells at 10^-7 M after 48 hrs by SRB assay; settings: RPMI-8226, 48 h, read-out: GI
MOLT-4 = experiment: Cytotoxicity against human MOLT4 cells at 10^-7 M after 48 hrs by SRB assay; settings: MOLT-4, 48 h, read-out: GI
HL-60(TB) = experiment: Cytotoxicity against human HL-60(TB) cells at 10^-7 M after 48 hrs by SRB assay; settings: HL-60, 48 h, read-out: GI
Outline: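 NCI 60-human-tumour-cell-line screen run over a 5-log dose range (100, 10, 1, 0.1 and 0.01 µM). Cells were exposed to drug for 48 h. Growth was estimated by sulforhodamine B protein staining. Values are percent growth inhibition at each concentration, relative to untreated control cells.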

HCC 2998 [23] = experiment: Cytotoxicity against human HCC2998 cells at 10^-6 M after 48 hrs by SRB assay; settings: HCC 2998, 48 h, read-out: GI
HCC 2998 [24] = experiment: Cytotoxicity against human HCC2998 cells at 10^-5 M after 48 hrs by SRB assay; settings: HCC 2998, 48 h, read-out: GI
Malme-3M = experiment: Cytotoxicity against human MALME-3M cells at 10^-6 M after 48 hrs by SRB assay; settings: read-out: GI

Q: Which inhibition of growth at 0.1 µM (SR [1]) does the source give for `CCN(Cc1nc2cc(C(F)(F)F)ccc2nc1-c1ccccc1)c1ccc(OC)c(OC)c1` here?
A: < 40%

Q: What about the GI50 (RXF 393) of the same compound?
A: 0.309 µM

Q: And the GI50 [2]?
A: 0.0251 µM

Q: What about the inhibition of growth at 0.01 µM (BT-549) of the same compound?
A: < 40%

Q: And the inhibition of growth at 0.01 µM (MCF7 [3])?
A: < 40%

Q: And the inhibition of growth at 0.01 µM (PC-3 [4])?
A: < 40%

Q: What about the inhibition of growth at 0.01 µM (786-0) of the same compound?
A: < 40%

Q: What about the inhibition of growth at 0.01 µM (OVCAR-8 [5]) of the same compound?
A: 11%

Q: What about the inhibition of growth at 0.01 µM [6] of the same compound?
A: < 40%

Q: And the inhibition of growth at 0.01 µM (SNB-19)?
A: < 40%

Q: What about the inhibition of growth at 0.01 µM (SF-295) of the same compound?
A: < 40%

Q: What about the inhibition of growth at 0.01 µM (KM12) of the same compound?
A: < 40%

Q: And the inhibition of growth at 0.01 µM (HCC 2998 [7])?
A: < 40%

Q: What about the inhibition of growth at 0.01 µM (NCI-H460 [8]) of the same compound?
A: < 40%

Q: What about the inhibition of growth at 0.01 µM (NCI-H23 [9]) of the same compound?
A: < 40%

Q: What about the inhibition of growth at 0.01 µM (HOP-62) of the same compound?
A: < 40%

Q: What about the inhibition of growth at 0.01 µM (RPMI-8226 [10]) of the same compound?
A: < 40%

Q: And the inhibition of growth at 0.01 µM (CCRF-CEM)?
A: < 40%

Q: And the inhibition of growth at 0.1 µM (MDA-MB-435)?
A: < 40%

Q: And the inhibition of growth at 0.1 µM [11]?
A: < 40%

Q: And the inhibition of growth at 0.1 µM (NCI/ADR-RES)?
A: < 40%

Q: What about the inhibition of growth at 0.1 µM (MCF7 [12]) of the same compound?
A: < 40%

Q: And the inhibition of growth at 0.1 µM [13]?
A: < 40%

Q: What about the inhibition of growth at 0.1 µM (PC-3 [14]) of the same compound?
A: < 40%

Q: And the inhibition of growth at 0.1 µM (TK-10)?
A: < 40%

Q: What about the inhibition of growth at 0.1 µM (SN12C) of the same compound?
A: < 40%

Q: What about the inhibition of growth at 0.1 µM (A498) of the same compound?
A: < 40%

Q: What about the inhibition of growth at 0.1 µM (SK-OV-3) of the same compound?
A: < 40%

Q: What about the inhibition of growth at 0.1 µM (OVCAR-8 [15]) of the same compound?
A: 25%

Q: What about the inhibition of growth at 0.1 µM [16] of the same compound?
A: < 40%

Q: And the inhibition of growth at 0.1 µM [17]?
A: < 40%

Q: What about the inhibition of growth at 0.1 µM (M14) of the same compound?
A: < 40%

Q: What about the inhibition of growth at 100 µM (SR [18]) of the same compound?
A: 145%

Q: And the inhibition of growth at 0.1 µM (U-251)?
A: < 40%

Q: And the inhibition of growth at 0.1 µM (NCI-H522)?
A: < 40%

Q: What about the inhibition of growth at 0.1 µM (NCI-H460 [19]) of the same compound?
A: < 40%

Q: What about the inhibition of growth at 0.1 µM (NCI-H23 [20]) of the same compound?
A: < 40%

Q: What about the inhibition of growth at 0.1 µM [21] of the same compound?
A: < 40%

Q: And the inhibition of growth at 0.1 µM (RPMI-8226 [22])?
A: < 40%

Q: What about the inhibition of growth at 0.1 µM (MOLT-4) of the same compound?
A: < 40%

Q: What about the inhibition of growth at 0.1 µM (HL-60(TB)) of the same compound?
A: < 40%

Q: And the inhibition of growth at 1 µM (HCC 2998 [23])?
A: < 40%

Q: And the inhibition of growth at 10 µM (HCC 2998 [24])?
A: 15%

Q: With `C#CCN(Cc1nc2cc(C(F)(F)F)ccc2nc1-c1ccccc1)c1ccc(C)cc1` as the compound, how does the inhibition of growth at 1 µM (Malme-3M) read?
A: < 40%
